This note sets out measurements from ChEMBL document CHEMBL1154325, “Cytotoxic clerodane diterpenoids from Casearia obliqua” (J Nat Prod, 2009).

The test system of one assay is SF-295. The experiment in a line: Cytotoxic activity against human SF295 cells after 69 hrs by MTT assay. It is filed as functional, cell-based. Conditions: SF-295, 69 h. An outline of the steps:
(§1)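 Cells were grown in RPMI 1640 with 10% FBS, 2 mM glutamine, penicillin and streptomycin at 37 °C under 5% CO2, then plated. After 24 h, compounds in DMSO were added at 0.39-25 µg/mL, with doxorubicin at 0.01-0.58 µg/mL as positive control. After 69 h, MTT at 0.5 mg/mL was added for 3 h. Formazan was dissolved in DMSO and read at 595 nm. IC50 came from nonlinear regression.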

The subject of another assay is HL-60. As to the kind of experiment: Cytotoxic activity against human HL60 cells after 69 hrs by MTT assay. Format: functional, cell-based. The following applies: HL-60, 69 h. An outline of the steps:
as §1

A further assay has as its system HCT-8. As to the kind of experiment: Cytotoxic activity against human HCT8 cells after 69 hrs by MTT assay. Format: functional, cell-based. The following applies: HCT-8, 69 h. Summed up: as §1
Assay [1] has as its system MDA-MB-435 (Homo sapiens). The experiment in a line: Cytotoxic activity against human MDA-MB-435 cells after 69 hrs by MTT assay. The following applies: MDA-MB-435, 69 h.

In the case of `C=C/C(C)=C/C[C@]1(C)[C@H]2C[C@H](O)C=C3[C@H](OC(C)=O)O[C@@H](OC(C)=O)[C@@]32[C@H](OC(=O)/C=C/c2ccccc2)C[C@@H]1C`, the IC50 (with SF-295; in the assay on HL-60; in the assay on HCT-8; in assay [1]) was greater than 5 µM each time.
For the molecule `C=C/C(C)=C/C[C@]1(C)[C@H]2C[C@@H](OC(C)=O)C=C3[C@H](OC(C)=O)O[C@@H](OC(C)=O)[C@@]32[C@H](OC(=O)c2ccc(O)cc2)C[C@@H]1C` [CASEOBLIQUIN A], the IC50 (in the assay on SF-295; with HL-60; with HCT-8; in assay [1]) was greater than 5 µM throughout.
For the molecule `COc1cccc2c1C(=O)c1c(O)c3c(c(O)c1C2=O)C[C@@](O)(C(=O)CO)C[C@@H]3O[C@H]1C[C@H](N)[C@H](O)[C@H](C)O1` [DOXORUBICIN], the IC50 was found to be 0.75 µM in the assay on SF-295, 0.07 µM with HL-60, 1.5 µM in the assay on HCT-8 and 0.12 µM in assay [1].
